# In ChEMBL document CHEMBL1142436, “Design and synthesis of 4-substituted indolo[3,2-e][1,2,3]triazolo[1,5-a]pyrimidine derivatives with antitumor activity” (2008):
# Tests used:
# Assay type in all cases: functional
# KM12 = assay: Growth inhibition of human KM12 cells after 48 hrs; conditions: KM12, 48 h
# How it was run: (§1)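 NCI ~60-line screen. Cells were grown in RPMI 1640 with 5% FBS and 2 mM L-glutamine and plated at 5000–40000 cells/well. After a 24 h preincubation, five drug concentrations from DMSO stocks were added for 48 h at 37 °C. Cells were TCA-fixed, stained with SRB and read at 515 nm. GI50 was taken from time-zero and control absorbances and reported as pGI50.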
# SF-295 = assay: Growth inhibition of human SF295 cells after 48 hrs; conditions: SF-295, 48 h; how it was run: as §1
# MCF7 = assay: Growth inhibition of human MCF7 cells after 48 hrs; conditions: MCF7, 48 h; how it was run: as §1
# K562 = assay: Growth inhibition of human K562 cells after 48 hrs; conditions: K562, 48 h; how it was run: as §1
# LOX IMVI = assay: Growth inhibition of human LOXIMVI cells after 48 hrs; how it was run: as §1
# HL-60 = assay: Growth inhibition of human HL60 cells after 48 hrs; conditions: HL-60, 48 h; how it was run: as §1
# TK-10 = assay: Growth inhibition of human TK10 cells after 48 hrs; conditions: TK-10, 48 h
# How it was run: (§2)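 NCI 60-line screen: cells in RPMI 1640 with 5% FBS and 2 mM L-glutamine, plated at 5000–40000 cells/well, grown 24 h (37 °C, 5% CO₂), then exposed to five 10-fold or ½-log dilutions (DMSO stock) for 48 h. Fixed with TCA (final 10% for adherent cells, 16% for suspension cells), then SRB stained with absorbance at 515 nm. GI50 from percentage growth relative to time-zero and control wells.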
# U-251 = assay: Growth inhibition of human U251 cells after 48 hrs; conditions: U-251, 48 h; how it was run: as §2
# SNB-19 = assay: Growth inhibition of human SNB19 cells after 48 hrs; conditions: SNB-19, 48 h; how it was run: as §2
# CCRF-CEM = assay: Growth inhibition of human CCRF-CEM cells after 48 hrs; how it was run: as §1
# T47D = assay: Growth inhibition of human T47D cells after 48 hrs; how it was run: as §2
# SK-MEL-28 = assay: Growth inhibition of human SK-MEL28 cells after 48 hrs; conditions: SK-MEL-28, 48 h; how it was run: as §1
# UACC-257 = assay: Growth inhibition of human UACC257 cells after 48 hrs; conditions: UACC-257, 48 h; how it was run: as §2
# NCI-H522 = assay: Growth inhibition of human NCI-H522 cells after 48 hrs; conditions: NCI-H522, 48 h, read-out: pTGI (converted); how it was run: as §1
# CAKI-1 = assay: Growth inhibition of human CAKI1 cells after 48 hrs; conditions: CAKI-1, 48 h; how it was run: as §1
# NCI-H23 = assay: Growth inhibition of human NCI-H23 cells after 48 hrs; conditions: Homo sapiens, NCI-H23, 48 h; how it was run: as §1
# M14 = assay: Growth inhibition of human M14 cells after 48 hrs; conditions: M14, 48 h; how it was run: as §1
# A549 = assay: Growth inhibition of human A549 cells after 48 hrs; conditions: A549, 48 h; how it was run: as §1
# UO-31 = assay: Growth inhibition of human UO31 cells after 48 hrs; conditions: UO-31, 48 h; how it was run: as §2
# HCT-116 = assay: Growth inhibition of human HCT116 cells after 48 hrs; conditions: HCT-116, 48 h; how it was run: as §1
# A498 = assay: Growth inhibition of human A498 cells after 48 hrs; conditions: A498, 48 h; how it was run: as §1
# [1] = Growth inhibition of human HS578T cells after 48 hrs; conditions: Hs-578T; how it was run: as §1
# EKVX = assay: Growth inhibition of human EKVX cells after 48 hrs; how it was run: as §1
# NCI-H322M = assay: Growth inhibition of human NCI-H322M cells after 48 hrs; how it was run: as §1
# NCI-H226 = assay: Growth inhibition of human NCI-H226 cells after 48 hrs; conditions: NCI-H226, 48 h; how it was run: as §1
# ACHN = assay: Growth inhibition of human ACHN cells after 48 hrs; how it was run: as §1
# 786-0 = assay: Growth inhibition of human 786-0 cells after 48 hrs; conditions: 786-0, 48 h; how it was run: as §1
# OVCAR-5 = assay: Growth inhibition of human OVCAR5 cells after 48 hrs; conditions: OVCAR-5, 48 h; how it was run: as §1
# OVCAR-3 = assay: Growth inhibition of human OVCAR-3 cells after 48 hrs; conditions: OVCAR-3, 48 h; how it was run: as §1
# OVCAR-4 = assay: Growth inhibition of human OVCAR4 cells after 48 hrs; conditions: OVCAR-4, 48 h; how it was run: as §1
# NCI-H460 = assay: Growth inhibition of human NCI-H460 cells after 48 hrs; conditions: NCI-H460, 48 h; how it was run: as §1
# IGROV-1 = assay: Growth inhibition of human IGROV1 cells after 48 hrs; conditions: IGROV-1, 48 h; how it was run: as §1
# MOLT-4 = assay: Growth inhibition of human MOLT4 cells after 48 hrs; conditions: MOLT-4, 48 h; how it was run: as §1
compound,measurement,setting,value
CCCCN(CCCC)CCCn1c(=O)c2c3ccccc3n(C)c2n2nnc(-c3ccccc3)c12,GI50,KM12,33.9 µM
same,TGI,KM12; read-out: pTGI (converted),> 100 µM
same,GI50,SF-295,31.6 µM
same,TGI,SF-295; read-out: pTGI (converted),> 100 µM
same,GI50,MCF7,37.2 µM
same,TGI,MCF7; read-out: pTGI (converted),> 100 µM
same,GI50,K562,13.8 µM
same,TGI,K562; read-out: pTGI (converted),> 100 µM
same,GI50,LOX IMVI,28.2 µM
same,TGI,LOX IMVI; read-out: pTGI (converted),> 100 µM
same,GI50,HL-60,2.57 µM
same,TGI,HL-60; read-out: pTGI (converted),41.7 µM
same,GI50,TK-10,1.91 µM
same,TGI,TK-10; read-out: pTGI (converted),22.4 µM
same,GI50,U-251,33.1 µM
same,TGI,U-251; read-out: pTGI (converted),> 100 µM
same,GI50,SNB-19,> 100 µM
same,TGI,SNB-19; read-out: pTGI (converted),> 100 µM
same,GI50,CCRF-CEM,4.17 µM
same,TGI,CCRF-CEM; read-out: pTGI (converted),91.2 µM
same,GI50,T47D,55 µM
same,TGI,T47D; read-out: pTGI (converted),> 100 µM
same,GI50,SK-MEL-28,> 100 µM
same,TGI,SK-MEL-28; read-out: pTGI (converted),> 100 µM
same,GI50,UACC-257,28.8 µM
same,TGI,UACC-257; read-out: pTGI (converted),83.2 µM
same,TGI,NCI-H522,10.7 µM
same,GI50,CAKI-1,50.1 µM
same,TGI,CAKI-1; read-out: pTGI (converted),> 100 µM
same,CC50,NCI-H23; read-out: Log LC50 (the source's name) (converted),12.9 µM
same,TGI,NCI-H23; read-out: pTGI (converted),63.1 µM
same,GI50,M14,21.4 µM
same,TGI,M14; read-out: pTGI (converted),> 100 µM
same,GI50,A549,43.7 µM
same,TGI,A549; read-out: pTGI (converted),> 100 µM
same,GI50,UO-31,6.03 µM
same,TGI,UO-31; read-out: pTGI (converted),46.8 µM
same,GI50,HCT-116,18.6 µM
same,TGI,HCT-116; read-out: pTGI (converted),> 100 µM
same,GI50,A498,42.7 µM
same,TGI,A498; read-out: pTGI (converted),> 100 µM
same,GI50,[1],38.9 µM
same,TGI,[1]; read-out: pTGI (converted),> 100 µM
same,GI50,EKVX,56.2 µM
same,TGI,EKVX; read-out: pTGI (converted),> 100 µM
same,GI50,NCI-H322M,28.8 µM
same,TGI,NCI-H322M; read-out: pTGI (converted),> 100 µM
same,GI50,NCI-H226,57.5 µM
same,TGI,NCI-H226; read-out: pTGI,> 100 µM
same,GI50,ACHN,34.7 µM
same,TGI,ACHN; read-out: pTGI (converted),> 100 µM
same,GI50,786-0,38.9 µM
same,TGI,786-0; read-out: pTGI (converted),> 100 µM
same,GI50,OVCAR-5,22.4 µM
same,TGI,OVCAR-5; read-out: pTGI (converted),> 100 µM
same,GI50,OVCAR-3,49 µM
same,TGI,OVCAR-3; read-out: pTGI (converted),> 100 µM
same,GI50,OVCAR-4,17.4 µM
same,TGI,OVCAR-4; read-out: pTGI (converted),83.2 µM
same,GI50,NCI-H460,40.7 µM
same,TGI,NCI-H460; read-out: pTGI (converted),> 100 µM
same,LC50,IGROV-1,> 50.1 µM
same,GI50,MOLT-4,13.8 µM
same,TGI,MOLT-4; read-out: pTGI (converted),> 100 µM
